From ChEMBL document CHEMBL4270628, “Design, synthesis, and evaluation of cystargolide-based β-lactones as potent proteasome inhibitors” (Eur J Med Chem, 2018)
Calls of active or inactive are those of the source. The rule behind the calls is not given here.

Assays:
[1] = target: T1, Proteasome Macropain subunit MB1 (Homo sapiens) (UniProt P28074); test: Inhibition of 20S proteasome beta5 subunit in human MCF7 cells using Suc-LLVY-AMC as substrate pretreated for 1 hr followed by compound washout and cell lysis prior to substrate addition measured after 1 hr by fluorescence assay; assay type: cell-based
T1 sequence (whole entry): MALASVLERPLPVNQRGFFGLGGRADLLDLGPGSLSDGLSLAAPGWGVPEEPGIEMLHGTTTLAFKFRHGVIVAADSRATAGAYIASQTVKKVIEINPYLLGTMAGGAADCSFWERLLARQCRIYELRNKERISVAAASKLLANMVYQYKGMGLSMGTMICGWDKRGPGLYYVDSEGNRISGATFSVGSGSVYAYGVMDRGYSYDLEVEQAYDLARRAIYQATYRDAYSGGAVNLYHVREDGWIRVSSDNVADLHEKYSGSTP
In short: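 Adherent MCF7 (500,000 cells/mL, overnight, ~100% confluent) dosed 1 h at 37 °C, 5% CO₂; washed twice with PBS, lysed in HEPES/Triton buffer on ice 1 h; 15 min at 37 °C, then 100 μM Suc-LLVY-AMC 1 h at 37 °C; ex 360/em 480 nm. IC50 from best three of four biological replicates per concentration.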

[2] = Inhibition of yeast 20S proteasome beta5 subunit using Suc-LLVY-AMC as substrate pretreated for 30 mins followed by substrate addition and measured after 60 mins by fluorescence assay; design: species or system Saccharomyces cerevisiae
In short: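 Purified yeast 20S proteasome at 8 μg/mL preincubated with compound 30 min at 37 °C; then 100 μM Suc-LLVY-AMC for 60 min at 37 °C; cleaved-AMC fluorescence ex 360/em 480 nm. IC50 by nonlinear regression on normalized data, confirmed in at least technical triplicate, reported ± SD.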

[3] = target: T2, Proteasome subunit beta type-8 (Homo sapiens, UniProt P28062); test: Inhibition of human immunoproteasome beta5 subunit using Suc-LLVY-AMC as substrate pretreated for 30 mins followed by substrate addition and measured after 60 mins by fluorescence assay
T2 sequence (P28062 whole entry): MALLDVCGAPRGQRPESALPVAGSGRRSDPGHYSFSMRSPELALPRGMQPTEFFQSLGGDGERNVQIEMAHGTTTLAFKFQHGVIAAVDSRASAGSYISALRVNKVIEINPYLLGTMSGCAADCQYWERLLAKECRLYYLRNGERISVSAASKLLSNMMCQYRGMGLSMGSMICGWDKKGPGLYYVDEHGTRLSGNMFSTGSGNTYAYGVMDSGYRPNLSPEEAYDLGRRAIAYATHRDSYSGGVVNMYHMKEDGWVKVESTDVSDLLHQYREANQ

[4] = tested on: MCF7; test: Cytotoxicity against human MCF7 cells after 48 hrs by MTT assay; assay type: functional, cell-based; conditions: MCF7, 48 h
In short: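 MCF7 cells plated at 4*10⁴ cells/mL and left overnight to adhere, then exposed to a concentration series for 48 h, with DMSO vehicle, untreated cells, and 100 μM phenylarsine oxide as controls. MTT (5 mg/mL stock in PBS) was added for 2 h at 37 °C. Formazan was dissolved in DMSO and OD read at 490 nm. The best three of quadruplicate wells were used; IC50 from nonlinear regression on normalized data, ±SD.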

[5] = tested on: Jurkat; test: Induction of apoptosis in human Jurkat cells after 24 hrs by Annexin-V-FITC/propidium iodide staining based flow cytometry; assay type: functional, cell-based
[6] = tested on: Jurkat; test: Cell cycle arrest in human Jurkat cells assessed as accumulation at G2/M phase at 0.1 to 1 uM after 10 hrs by Vybrant DyeCycle Orange staining based flow cytometry; assay type: functional
[7] = target: T1, Proteasome Macropain subunit MB1 (Homo sapiens); test: Inhibition of 20S proteasome beta5 subunit in human MCF7 cells assessed as accumulation of ubiuitinated protein at 1 to 10 uM after 9.5 hrs by Western blot analysis; assay type: cell-based
[8] = target: T3, Proteasome subunit beta type-1 (Saccharomyces cerevisiae (strain ATCC 204508 / S288c) (Baker's yeast), UniProt P38624); test: Inhibition of yeast 20S proteasome beta1 subunit using fluorescent substrate pretreated for 30 mins followed by substrate addition and measured after 60 mins by fluorescence assay
T3 sequence (P38624 whole entry): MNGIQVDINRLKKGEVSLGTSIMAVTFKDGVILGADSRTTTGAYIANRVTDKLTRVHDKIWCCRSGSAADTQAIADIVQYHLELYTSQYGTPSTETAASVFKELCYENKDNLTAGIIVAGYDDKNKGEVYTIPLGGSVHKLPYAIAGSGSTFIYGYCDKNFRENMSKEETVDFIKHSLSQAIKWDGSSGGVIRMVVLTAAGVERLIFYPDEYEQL

[9] = target: T4, Proteasome Macropain subunit MB1 (Homo sapiens, UniProt P28074); test: Inhibition of 20S proteasome beta5 subunit in human Jurkat cell lysate using Suc-LLVY-AMC as substrate pretreated for 30 mins followed by substrate addition and measured after 60 mins by fluorescence assay
T4 sequence (P28074 whole entry): T1 sequence (whole entry)
In short: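 Lysate was preincubated with compound 30 min at 37 °C. 100 μM substrate solution was added: Suc-LLVY-AMC for β5, Suc-RLR-AMC for β2. IC50 by nonlinear regression, ±SD.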

[10] = target: T1, Proteasome Macropain subunit MB1 (Homo sapiens); test: Binding affinity to 20S proteasome beta5 subunit in human Jurkat cell lysate assessed as decrease in protein hydrolysis at 100 uM pretreated for 30 mins followed by Suc-LLVY-AMC addition and measured after 1 hr by fluorescence assay
In short: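 Compound diluted in lysis buffer, preincubated 30 min at 37 °C. Suc-LLVY-AMC added as 100 μM solution, 60 min at 37 °C. AMC fluorescence read at ex 360/em 480 nm. Best three of quadruplicates used; IC50 by nonlinear regression, ± SD.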

[11] = target: T5, Proteasome subunit beta type-2 (Saccharomyces cerevisiae (strain ATCC 204508 / S288c) (Baker's yeast), UniProt P25043); test: Inhibition of yeast 20S proteasome beta2 subunit using SUC-RLR-AMC as substrate pretreated for 30 mins followed by substrate addition and measured after 60 mins by fluorescence assay
T5 sequence (P25043 whole entry): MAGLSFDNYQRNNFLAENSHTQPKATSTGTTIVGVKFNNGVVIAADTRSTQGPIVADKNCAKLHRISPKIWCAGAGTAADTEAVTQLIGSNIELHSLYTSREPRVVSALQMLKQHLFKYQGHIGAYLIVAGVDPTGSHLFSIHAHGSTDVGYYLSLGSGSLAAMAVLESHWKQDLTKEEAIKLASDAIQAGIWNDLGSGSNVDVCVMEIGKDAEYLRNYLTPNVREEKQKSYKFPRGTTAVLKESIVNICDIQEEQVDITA
In short: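 Fluorogenic substrate was then added (100 μM Suc-RLR-AMC solution for β2) and incubated 60 min at 37 °C; cleavage read at ex 360/em 480 nm. IC50 from nonlinear regression on normalized data, ±SD.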

[12] = tested on: MDA-MB-231; test: Cytotoxicity against human MDA-MB-231 cells after 48 hrs by MTT assay; assay type: functional, cell-based; conditions: MDA-MB-231, 48 h
In short: (§1)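 MTT viability after 48 h exposure to a concentration series; MDA-MB-231 seeded at 4*10⁴ cells/mL and adhered overnight, RPMI 8226 at 4*10⁵ cells/mL and dosed immediately. MTT (5 mg/mL in PBS) added, 2 h at 37 °C; formazan dissolved in DMSO (MDA-MB-231) or DMF/SDS pH<4 (RPMI 8226); OD 490 nm.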

[13] = tested on: RPMI-8226; test: Cytotoxicity against human RPMI8226 cells after 48 hrs by MTT assay; assay type: functional, cell-based; conditions: RPMI-8226, 48 h; in short: as §1
[14] = Half life in human AB serum by RP-HPLC analysis; assay type: ADME, cell-free
[15] = Half life in 0.1 M TEAA buffer by RP-HPLC analysis; assay type: physicochemical
[16] = n-Octanol/Tris-HCl buffer partition coefficient, log P of the compound at 0.5 mg after 2 mins by RP-HPLC method; assay type: physicochemical

| Compound | inhibition [1] | IC50 [2] [nM] | IC50 [3] [nM] | IC50 [4] [µM] | Activity [5] | Activity [6] | inhibition [7] | IC50 [8] [µM] | IC50 [9] [nM] | Activity [10] | IC50 [11] [µM] | IC50 [12] [nM] | IC50 [13] [nM] | t1/2 [14] [min] | t1/2 [15] [min] | logP [16] |
| --- | --- | --- | --- | --- | --- | --- | --- | --- | --- | --- | --- | --- | --- | --- | --- | --- |
| CC(C)[C@H](NC(=O)[C@@H]1OC(=O)[C@H]1C(C)C)C(=O)N[C@H](C(=O)OCc1ccccc1)C(C)C | Active | 37.2 | 44.7 | 7 | Active | Active | Active |  |  |  |  |  |  |  |  |  |
| CC(C)[C@H](NC(=O)[C@@H](NC(=O)[C@@H]1OC(=O)[C@H]1C(C)C)C(C)C)C(=O)O |  |  | 681 | 84.7 |  |  |  | 10.1 | 900 | Active | 61.6 |  |  |  |  |  |
| CC[C@H](C)[C@@H]1C(=O)O[C@H]1C(=O)N[C@H](C(=O)N[C@H](C(=O)OCc1ccccc1)C(C)C)C(C)C | Active |  |  | 1.85 | Active | Active | Active |  |  |  | […] | 287 | 191 |  |  |  |
| CC[C@H](C)[C@@H]1C(=O)O[C@H]1C(=O)N[C@H](C(=O)N[C@@H](COCc1ccccc1)C(=O)OCc1ccccc1)C(C)C | Active | 24.5 | 9.1 | 0.416 |  |  |  | 17.8 |  |  | > 50 | 74 | 41 | 16.1 | 4.32 | 1.52 |
